Reference: ChEMBL document CHEMBL5661974, “Pharmacologic characterization of a potent inhibitor of class I phosphatidylinositide 3-kinases” (Cancer Res, 2007)
pIC50: −log10 of the molar value. Activity calls are given as the source filed them. No cut-off for these calls is given here.

What was measured:
MDA-MB-468 [1] = assay: Antiproliferative activity against human MDA-MB-468 cells harboring PTEN deletion assessed as cell growth inhibition incubated for 96 hrs by SRB assay; type: functional
HCT-116 [2] = assay: Antiproliferative activity against human HCT-116 cells harboring PI3KCA mutant assessed as cell growth inhibition incubated for 96 hrs by SRB assay; type: functional
MDA-MB-435 = assay: Antiproliferative activity against human MDA-MB-435 cells harboring AKT assessed as cell growth inhibition incubated for 96 hrs by SRB assay; type: functional
A549 = assay: Antiproliferative activity against human A549 cells harboring AKT assessed as cell growth inhibition incubated for 96 hrs by SRB assay; type: functional
U-87 MG [3] = assay: Inhibition of recombinant PI3K in human U-87MG cells assessed as phosphorylation of AKT at Thr308 at 5 times of GI50 concentration within 15 mins treatment by immunoblot analysis; type: cell-based
[4] = Inhibition of recombinant human PI3K in cricetulus griseus CHO cells expressing GFP-tagged AKT2 assessed as translocation to the plasma membrane following IGF-1 stimulation by fluorescence assay
Procedure, shortened: (§1)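 CHO cells expressing GFP-tagged AKT1, AKT2, AKT3 or PDK1, held in 0.05% serum with 0.1% BSA and stimulated with 100 nmol/L IGF-1. Plasma-membrane translocation was read by automated fluorescence imaging, with IC50 from concentration-response curves; Z' above 0.5.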

[5] = Inhibition of recombinant human PI3K in cricetulus griseus CHO cells expressing GFP-tagged AKT3 assessed as translocation to the plasma membrane following IGF-1 stimulation by fluorescence assay; procedure, shortened: as §1
[6] = Inhibition of recombinant human PI3K in cricetulus griseus CHO cells expressing GFP-tagged PDK1 assessed as translocation to the plasma membrane following IGF-1 stimulation by fluorescence assay; procedure, shortened: as §1
[7] = Drug metabolism in mouse microsomes incubated for 30 mins by LC-MS/MS analysis; type: ADME, Microsome; details: read-out: Drug metabolism
Procedure, shortened: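 Mouse or human microsomes incubated 30 min with inhibitor at 1 or 10 μmol/L. Metabolite detection by LC-MS/MS on an ion trap, with a 10–90% methanol gradient over 6 min and scan range 50–1,000 amu.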

[8] = Cmax in BALB/C mouse plasma at 2.5 mg/kg, iv by LC-MS/MS analysis; type: ADME, organism-based
Procedure, shortened: (§2)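 Female BALB/c mice, 6–8 weeks old, given 2.5 mg/kg i.v. in 10% DMSO, 0.5% Tween 20 in saline. Plasma came from serial bleeds; tissues were homogenized in 2 or 3 volumes PBS. Samples were methanol-precipitated with an analogue internal standard, then LC-MS/MS by multiple reaction monitoring against an 8-point external calibration of 2–20,000 nmol/L. Parameters came from WinNonlin noncompartmental analysis, model 201 for plasma and model 200 for tissues.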

[9] = Cmax in BALB/C mouse liver at 2.5 mg/kg, iv by LC-MS/MS analysis; type: ADME, organism-based; procedure, shortened: as §2
[10] = Cmax in BALB/C mouse plasma at 50 mg/kg, ip by LC-MS/MS analysis; type: ADME, organism-based; details: in vivo
Procedure, shortened: (§3)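 Female BALB/c mice, 6–8 weeks old, dosed i.p. at 50 mg/kg in 20% […] β-cyclodextrin in saline, 0.1 mL/10 g. Serial blood samples; plasma was methanol-precipitated with an analogue internal standard. LC-MS/MS multiple reaction monitoring, external calibration 2–20,000 nmol/L. Noncompartmental analysis, model 200.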

[11] = Tmax in BALB/C mouse plasma at 2.5 mg/kg, iv by LC-MS/MS analysis; type: ADME, organism-based; procedure, shortened: as §2
[12] = Tmax in BALB/C mouse liver at 2.5 mg/kg, iv by LC-MS/MS analysis; type: ADME, organism-based; procedure, shortened: as §2
[13] = Tmax in BALB/C mouse kidney at 2.5 mg/kg, iv by LC-MS/MS analysis; type: ADME, organism-based; procedure, shortened: as §2
[14] = AUClast in BALB/C mouse spleen at 2.5 mg/kg, iv by LC-MS/MS analysis; type: ADME, organism-based; procedure, shortened: as §2
[15] = Volume of distribution in BALB/C mouse plasma at 50 mg/kg, ip by LC-MS/MS analysis; type: ADME, organism-based; details: in vivo; procedure, shortened: as §3
[16] = Half life in BALB/C mouse kidney at 2.5 mg/kg, iv by LC-MS/MS analysis; type: ADME, organism-based; procedure, shortened: as §2
HCT-116 [17] = assay: Antitumor activity against PIK3CA mutant human HCT-116 cells xenografted female Ncr model assessed as T/C at 30 mg/kg, ip administered twice a daily for 14 days relative to control; type: functional; details: time 14 day
PC-3 [18] = assay: Antitumor activity against PTEN null human PC-3 cells xenografted male Ncr model assessed as T/C at 30 mg/kg, ip administered once a daily for 14 days relative to control; type: functional; details: time 14 day
PC-3 [19] = assay: Antitumor activity against PTEN null human PC-3 cells xenografted male Ncr model assessed as T/C at 30 mg/kg, ip administered twice a daily for 14 days relative to control; type: functional; details: time 14 day
MDA-MB-468 [20] = assay: Antitumor activity against PTEN null human MDA-MB-468 cells xenografted female Ncr model assessed as T/C at 70 mg/kg, ip administered once a daily for 40 days relative to control; type: functional; details: time 40 day
[21] = Antitumor activity against PIK3CA mutant human […] cells xenografted female Ncr model assessed as T/C at 100 mg/kg, ip administered twice a daily for 16 days relative to control; type: functional; details: time 16 day
IGROV-1 = assay: Antitumor activity against PIK3CA mutant human IGROV-1 cells xenografted female Ncr model assessed as T/C at 70 mg/kg, ip administered once a daily for 14 days relative to control; type: functional; details: time 14 day
U-87 MG [22] = assay: Inhibition of cell migration in human U-87MG cells at 50 nmol/L incubated for 16 to 24 hrs by transwell assay relative to control; type: functional, U-87MG ATCC; details: time 16-24 hrs
OVCAR-3 [23] = details: Homo sapiens, dose 100.0 mg/kg, route ip, time 750.0 min
OVCAR-3 [24] = details: Homo sapiens, dose 100.0 mg/kg, route ip, time 750.0 min; remark: listed apart in the source
U-87 MG [25] = assay: Inhibition of cell invasion in human U-87MG cells at 50 nmol/L by transwell assay relative to control
U-87 MG [26] = assay: Antitumor activity against PTEN null human U-87MG cells xenografted female Ncr model assessed as body weight loss at 40 mg/kg, ip administered daily for 14 days relative to control; details: time 14 day
U-87 MG [27] = assay: Antitumor activity against PTEN null human U-87MG cells xenografted female Ncr model assessed as body weight loss at 70 mg/kg, ip administered daily for 14 days relative to control; details: time 14 day
MDA-MB-468 [28] = assay: Antitumor activity against PTEN null human MDA-MB-468 cells xenografted female Ncr model assessed as body weight loss at 30 mg/kg, ip administered twice a daily for 14 days relative to control; details: time 14 day
HCT-116 [29] = assay: Antitumor activity against PIK3CA mutant human HCT-116 cells xenografted female Ncr model assessed as body weight loss at 30 mg/kg, ip administered once a daily for 14 days relative to control; details: time 14 day

Compound: Oc1cccc(-c2nc(N3CCOCC3)c3oc4ncccc4c3n2)c1 [PI-103]
- GI50 (MDA-MB-468 [1]): 0.69 µM
- GI50 (HCT-116 [2]): 0.93 µM
- GI50 (MDA-MB-435): 0.13 µM
- GI50 (A549): 0.21 µM
- inhibition (U-87 MG [3]): Active
- pIC50 [4]: 7.89
- pIC50 [5]: 7.96
- pIC50 [6]: 7.18
- metabolised at 0.5 h [7]: > 70%
- Cmax [8]: 4.17 µM
- Cmax [9]: 0.801 µM
- Cmax [10]: 6.68 µM
- Tmax [11]: 0 h
- Tmax [12]: 4.98 min
- Tmax [13]: 4.98 min
- AUC(0-t) [14]: 406 nM·h
- Vd [15]: 0.71 L
- half-life [16]: 54 min
- T/C (HCT-116 [17]): 28%
- T/C (PC-3 [18]): 80.8%
- T/C (PC-3 [19]): 43.3%
- T/C (MDA-MB-468 [20]): 47.2%
- T/C [21]: 36%
- T/C (IGROV-1): 74.7%
- inhibition at 0.05 µM (U-87 MG [22]): 44%
- inhibition (OVCAR-3 [23]): Active
- inhibition (OVCAR-3 [24]): Active
- inhibition at 0.05 µM (U-87 MG [25]): 44%
- Body weight loss (U-87 MG [26]): <15%
- Body weight loss (U-87 MG [27]): <15%
- Body weight loss (MDA-MB-468 [28]): <15%
- Body weight loss (HCT-116 [29]): <15%
